TAAR1 antag: human TAAR1 antagonism | Q96RJ0 | CHO RD-HGA16 TAAR1, Fluo-8 calcium fluorescence, antagonist | inhibition, % at 3 µM | 1.5% of 360,000 active;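 active means inhibition above a per-plate cutoff, the mean inhibition of test compounds on that plate plus 3 SD, cut at about 49% in these data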
Target sequence (Q96RJ0 whole entry, looked up): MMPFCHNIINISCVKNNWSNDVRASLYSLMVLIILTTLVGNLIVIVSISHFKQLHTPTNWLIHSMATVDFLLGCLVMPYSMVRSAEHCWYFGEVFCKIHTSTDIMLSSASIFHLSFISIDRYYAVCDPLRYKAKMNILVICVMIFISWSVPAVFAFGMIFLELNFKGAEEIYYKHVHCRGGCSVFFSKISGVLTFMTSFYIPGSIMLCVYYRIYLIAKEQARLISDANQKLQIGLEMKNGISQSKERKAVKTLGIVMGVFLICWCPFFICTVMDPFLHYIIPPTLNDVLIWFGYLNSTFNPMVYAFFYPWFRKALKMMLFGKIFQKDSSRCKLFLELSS
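Material: CHO RD-HGA16 cells bearing hTAAR1; compound dosing: one-point dosing, 3 µM nominal final; schedule: dye loading 75 min at 37 °C, then 30 min room temperature; measured by: calcium fluorescence with Fluo-8; control set: vehicle and agonist controls; replication: n of 1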
CHO parental Ca: counter-screen: ATP calcium response change in parental CHO cells; AID 463079; inhibition, % at 5.6 µM; 0.63% of 330,000 active; parental CHO-K1, ATP-induced calcium, Fluo-8 fluorescence;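 active means inhibition above that plate's mean sample inhibition plus 3 SD, cut at about 26% in these data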
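Material – parental CHO cells · Reagent – ATP stimulus · Compound – single nominal dose of 5.6 µM per compound · Detection – Fluo-8 fluorescence · Read-out basis – percent inhibition of calcium signal · Controls – ATP-challenged DMSO wells low, unchallenged DMSO wells high · Repeats – no replicates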
OX1R antag-1: antagonists of human orexin 1 receptor (OX1R). O43613. OX1R-expressing cells, FRET antagonist read-out. inhibition, % at 6.6 µM. 1.8% of 330,000 active. AID 485270; in the data active means inhibition mostly above about 38%, no sharp cut-off; inactive means mostly below about 40%
TAAR1 ag: human TAAR1 agonism; CHO RD-HGA16 TAAR1, Fluo-8 calcium fluorescence; vehicle wells 0%, saturating PEA agonist 100%; activation, % at 3 µM; Q96RJ0; 0.99% of 360,000 active;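 active means activation above the mean activation of all test compounds in the run plus 3 SD, cut at about 38% in these data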
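Signal – calcium-sensitive Fluo-8 signal, excitation 470-495, emission 515-575 nm · System – RD-HGA16 (CHO) cells co-expressing Gα16 and hTAAR1 · Incubation – 17-24 h seeding, 75 min 37 °C dye, 30 min RT · Compound dosing – 3 µM single concentration · Repeats – no replicates (n 1)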
GPR7 antag: human neuropeptides B/W receptor 1 antagonism. P48145. GPR7-expressing cells, fluorescence antagonist assay. inhibition, % at 4.4 µM. 1.1% of 290,000 active; in the data active means inhibition above about 16%, passing the limit was not always enough;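 further: cells stimulated with the agonist NPW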
OX1R antag-2: blocks the human orexin 1 receptor; inhibition, % at 5 µM; 0.43% of 330,000 active; O43613; CHO/OX1R cells, Fluo-8 calcium fluorescence, orexin A; AID 434989;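 active means inhibition above its plate's threshold, mean inhibition of all tested compounds on the plate plus 3 SD, cut at about 37% in these data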
TAAR1 ag confirm: confirmation of human TAAR1 agonists | shares compounds with TAAR1 ag | CHO RD-HGA16 TAAR1, Fluo-8 calcium fluorescence; scaled: DMSO 0%, maximal phenethylamine 100% | activation, % at 3 µM | 82% of 2,400 active;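 active means activation above a cutoff set at the run's mean compound activation plus 3 SD, cut at about 39% in these data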
Ga16 nonsel ag: counter-screen for TAAR1 agonists: nonselective agonists in parental cells; shares compounds with TAAR1 ag; activation, % at 3 µM; 50% of 2,400 active; CHO-Ga16 parental, Fluo-8 calcium fluorescence; normalized to maximal ATP response, DMSO zero;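 active means activation above the run cutoff, the mean activation over all tested wells plus 3 SD, cut at about 12% in these data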
TAAR1 desens: human TAAR1 agonist that also desensitizes the receptor | shares compounds with TAAR1 ag | CHO RD-HGA16 hTAAR1, Fluo-8 calcium, beta-PEA response inhibition | inhibition, % at 3 µM | 46% of 2,400 active | AID 651951;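 active means inhibition above the run cutoff, the mean inhibition of all test compounds plus 3 SD, cut at about 49% in these data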;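 further: beta-PEA stimulus applied at its EC80; loss of beta-PEA calcium signal after compound pretreatment read as receptor desensitization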
Ga16 nonsel ant: nonselective Ga16 antagonist in TAAR1 agonist counter-screen; AID 651952; shares compounds with TAAR1 ag; 39% of 2,400 active; CHO-Ga16 ATP-induced calcium, Fluo-8 fluorescence; inhibition, % at 3 µM;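 active means inhibition above the plate's mean compound inhibition plus 3 SD, computed per plate, cut at about 22% in these data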
Numbers stand for hits; 0 = inactive; - = no result given. Rows were chosen to be rich in hits. Some 4.5% of all compounds tested hit in one or more screens of this group.

SMILES	TAAR1 antag	CHO parental Ca	OX1R antag-1	TAAR1 ag	GPR7 antag	OX1R antag-2	TAAR1 ag confirm	Ga16 nonsel ag	TAAR1 desens	Ga16 nonsel ant
O=C(NCCN1CCC2(CC1)C(=O)NCN2c1ccccc1)c1ccc(F)cc1	100	-	-	98	-	-	63	50	95	79
CC1CN=C(NCc2ccccc2Cl)S1 (configuration not stated)	0	0	0	0	0	0	-	-	-	-
O=C(NCCN1CCC2(CC1)C(=O)NCN2c1ccccc1)c1ccc2ccccc2c1	105	-	-	112	-	-	91	66	107	101
C[C@H]1CC[C@H]2NCCN[C@H]2C1	0	0	0	0	0	0	-	-	-	-
O=C1NC(=O)C(=Cc2ccc(-c3ccc(F)cc3O)o2)C(=O)N1	85	0	0	105	0	0	109	61	88	68
CCOC(=O)c1c(C)n(Cc2ccco2)c2c1cc(O)c1ccccc12	0	0	0	0	0	0	-	-	-	-
O=C(NCCN1CCC2(CC1)C(=O)NCN2c1ccccc1)c1ccc(Cl)cc1	105	-	-	108	-	-	92	72	106	100
O=C(O)C1Cc2ccccc2N2CCCC12 (configuration not stated)	0	0	0	0	0	0	-	-	-	-
COC(=O)C1=C(c2ccc3ccccc3c2)C[C@@H]2CC[C@H]1N2C(=O)NCC1CC1	0	0	0	0	-	0	-	-	-	-
CCCCN1C(=O)NC(=O)C2(Cc3c(nc4c(C)cccn4c3=O)N3CCc4ccccc4C32)C1=O (configuration not stated)	0	0	0	57	0	0	72	28	49	27
Cc1cccn2c(=O)c3c(nc12)N1CCc2ccccc2C1C1(C3)C(=O)NC(=O)N(C)C1=O (configuration not stated)	0	0	0	0	0	0	-	-	-	-
CCCCN1C(=O)NC(=O)C2(Cc3c(nc4ccccn4c3=O)N3CCc4ccccc4C32)C1=O (configuration not stated)	0	0	0	61	0	0	90	33	0	0

Bioassay records deposited in PubChem by The Scripps Research Institute Molecular Screening Center.
